The source made the active and inactive calls. No cut-off for these calls is given here.
How the values were obtained:
[1] = Displacement of [125I]DMIC from amyloid beta (1 to 42) peptide
Outline: (§1)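 Aβ(1-42) aggregated at 0.25 mg/mL in 10 mM sodium phosphate, 1 mM EDTA, pH 7.4, 37 °C for 42 h with gentle constant shaking. Competition against [125I]DMIC. Bound and free separated by GF/B filtration, filter radioactivity read by γ counter. IC50 from displacement curves of three independent experiments, Ki by Cheng-Prusoff.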

[2] = molecular target: Amyloid-beta precursor protein (Homo sapiens) (UniProt P05067); assay: Binding affinity to beta amyloid plaques in human Alzheimer's disease patient brain at 54 uCi/200 uL by autoradiography; conditions: tested as the 18F-labelled form
[3] = tested on: Amyloid-beta precursor protein (Homo sapiens), P05067 [K670N,M671L]; assay: Binding affinity to human recombinant APP695 K670N and M671L Swedish double mutant plaques expressed in Tg2576 mouse brain at 100 uM after 10 mins by amyloid beta-protein immunohistostaining
Outline: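 Female Tg2576 and age-matched wild-type mice, 20 months old; brains frozen on dry ice, cut into 10 μm serial sections. Slides incubated 10 min with 100 μM compound in 50% EtOH, washed twice 3 min in 50% EtOH, fluorescence read with excitation 450-490 nm and 520 nm long-pass. Adjacent sections immunostained for Aβ with DAB.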

Blood [4] = assay: Biodistribution in normal ddY mouse blood at 3.7 MBq, iv after 2 mins; assay type: ADME, organism-based; conditions: in vivo
Outline: (§2)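 Tracer (3.7 MBq) in 100 μL saline with 10% EtOH and 1 mg/mL ascorbic acid, injected into tail vein of 5-week-old ddY mice (22-25 g). Groups of five killed at each time; organs removed, weighed, radioactivity γ-counted and expressed as % injected dose per gram, mean ± SD of 4-5 mice.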

Blood [5] = assay: Biodistribution in normal ddY mouse blood at 3.7 MBq, iv after 60 mins; assay type: ADME, organism-based; conditions: in vivo, 1 h; outline: as §2
Blood [6] = assay: Biodistribution in normal ddY mouse blood at 3.7 MBq, iv after 30 mins; assay type: ADME, organism-based; conditions: in vivo, 0.5 h; outline: as §2
Brain [7] = assay: Biodistribution in normal ddY mouse brain at 3.7 MBq, iv after 30 mins; assay type: ADME, organism-based; conditions: in vivo, 0.5 h; outline: as §2
Blood [8] = assay: Biodistribution in normal ddY mouse blood at 3.7 MBq, iv after 10 mins; assay type: ADME, organism-based; conditions: in vivo; outline: as §2
Brain [9] = assay: Biodistribution in normal ddY mouse brain at 3.7 MBq, iv after 10 mins; assay type: ADME, organism-based; conditions: in vivo; outline: as §2
Brain [10] = assay: Biodistribution in normal ddY mouse brain at 3.7 MBq, iv after 2 mins; assay type: ADME, organism-based; conditions: in vivo; outline: as §2
Brain [11] = assay: Biodistribution in normal ddY mouse brain at 3.7 MBq, iv after 60 mins; assay type: ADME, organism-based; conditions: in vivo, 1 h; outline: as §2
Bone [12] = assay: Biodistribution in normal ddY mouse bone at 3.7 MBq, iv after 60 mins; assay type: ADME, organism-based, Bone element; conditions: in vivo, 1 h; outline: as §2
Bone [13] = assay: Biodistribution in normal ddY mouse bone at 3.7 MBq, iv after 10 mins; assay type: ADME, organism-based, Bone element; conditions: in vivo; outline: as §2
Bone [14] = assay: Biodistribution in normal ddY mouse bone at 3.7 MBq, iv after 30 mins; assay type: ADME, organism-based, Bone element; conditions: in vivo, 0.5 h; outline: as §2
Bone [15] = assay: Biodistribution in normal ddY mouse bone at 3.7 MBq, iv after 2 mins; assay type: ADME, organism-based, Bone element; conditions: in vivo; outline: as §2
[16] = Binding affinity to amyloid beta (1 to 42) peptide; outline: as §1

Q: For CNc1ccc(/C=C/C(=O)c2ccc(OCCOCCOCCF)cc2)cc1, which Ki [1] is on record?
A: The Ki was 471 nM.

Q: For CN(C)c1ccc(-c2cn3cc(I)ccc3n2)cc1, which Ki [1] is on record?
A: The Ki was 28 nM.

Q: Which Ki [1] does the source give for Nc1ccc(/C=C/C(=O)c2ccc(F)cc2)cc1 here?
A: Its Ki is 663 nM.

Q: With CN(C)c1ccc(/C=C/C(=O)c2ccc(I)cc2)cc1 as the compound, how does the Ki [1] read?
A: The Ki was 13.1 nM.

Q: For CN(C)c1ccc(/C=C/C(=O)c2ccc(OCCOCCOCCF)cc2)cc1, which Activity [2] is on record?
A: Its Activity is “Active”.

Q: And the Ki [1]?
A: Its Ki is 38.9 nM.

Q: And the Activity [3]?
A: Its Activity is “Active”.

Q: With Nc1ccc(/C=C/C(=O)c2ccc(OCCOCCOCCF)cc2)cc1 as the compound, how does the Ki [1] read?
A: Its Ki is 790 nM.

Q: With CNc1ccc(/C=C/C(=O)c2ccc(OCCOCCF)cc2)cc1 as the compound, how does the Ki [1] read?
A: Its Ki is 216 nM.

Q: For CN([11CH3])c1ccc(/C=C/C(=O)c2ccc(OCCOCCF)cc2)cc1, which Drug uptake (Blood [4]) is on record?
A: The Drug uptake was 3.48 % ID/g.

Q: And the Drug uptake (Blood [5])?
A: Its Drug uptake is 1.44 % ID/g.

Q: And the Drug uptake (Blood [6])?
A: Its Drug uptake is 2.54 % ID/g.

Q: And the Drug uptake (Brain [7])?
A: Its Drug uptake is 1.14 % ID/g.

Q: And the Drug uptake (Blood [8])?
A: The Drug uptake was 2.28 % ID/g.

Q: And the Drug uptake (Brain [9])?
A: The Drug uptake was 2.23 % ID/g.

Q: And the Drug uptake (Brain [10])?
A: Its Drug uptake is 4.73 % ID/g.

Q: What about the Drug uptake (Brain [11]) of the same compound?
A: The Drug uptake was 1 % ID/g.

Q: Which Ki [1] does the source give for Nc1ccc(/C=C/C(=O)c2ccc(OCCOCCF)cc2)cc1 here?
A: Its Ki is 1050 nM.

Q: What does the source list for CN(C)c1ccc(/C=C/C(=O)c2ccc(OCCOCCOCC[18F])cc2)cc1?
A: Drug uptake (Blood [4]): 2.09 % ID/g; Drug uptake (Blood [5]): 1.87 % ID/g; Drug uptake (Bone [12]): 3.58 % ID/g; Drug uptake (Bone [13]): 1.76 % ID/g; Drug uptake (Bone [14]): 2.98 % ID/g; Drug uptake (Bone [15]): 1.8 % ID/g; Drug uptake (Blood [6]): 2.35 % ID/g; Drug uptake (Brain [7]): 1.08 % ID/g; Drug uptake (Blood [8]): 1.94 % ID/g; Drug uptake (Brain [9]): 1.52 % ID/g; Drug uptake (Brain [10]): 3.48 % ID/g; Drug uptake (Brain [11]): 1.07 % ID/g

Q: With CN([11CH3])c1ccc(/C=C/C(=O)c2ccc(OCCOCCOCCF)cc2)cc1 as the compound, how does the Drug uptake (Blood [4]) read?
A: Its Drug uptake is 2.44 % ID/g.

Q: And the Drug uptake (Blood [5])?
A: Its Drug uptake is 0.68 % ID/g.

Q: And the Drug uptake (Blood [6])?
A: The Drug uptake was 1.01 % ID/g.

Q: What about the Drug uptake (Brain [7]) of the same compound?
A: The Drug uptake was 0.64 % ID/g.

Q: What about the Drug uptake (Blood [8]) of the same compound?
A: The Drug uptake was 1.52 % ID/g.

Q: What about the Drug uptake (Brain [9]) of the same compound?
A: The Drug uptake was 1.38 % ID/g.

Q: What about the Drug uptake (Brain [10]) of the same compound?
A: The Drug uptake was 4.31 % ID/g.

Q: What about the Drug uptake (Brain [11]) of the same compound?
A: Its Drug uptake is 0.35 % ID/g.

Q: What does the source list for CN([11CH3])c1ccc(/C=C/C(=O)c2ccc(OCCF)cc2)cc1?
A: Drug uptake (Blood [4]): 3.65 % ID/g; Drug uptake (Blood [5]): 2.22 % ID/g; Drug uptake (Blood [6]): 2.12 % ID/g; Drug uptake (Brain [7]): 2.57 % ID/g; Drug uptake (Blood [8]): 2.73 % ID/g; Drug uptake (Brain [9]): 3.24 % ID/g; Drug uptake (Brain [10]): 6.01 % ID/g; Drug uptake (Brain [11]): 2.26 % ID/g

Q: For CN(C)c1ccc(/C=C/C(=O)c2ccc(F)cc2)cc1, which Ki [1] is on record?
A: Its Ki is 49.8 nM.

Q: Which Ki [1] does the source give for Nc1ccc(/C=C/C(=O)c2ccc(OCCF)cc2)cc1 here?
A: Its Ki is 679 nM.

Q: For CN(C)c1ccc(/C=C/C(=O)c2ccc(OCCF)cc2)cc1, which Ki [1] is on record?
A: The Ki was 45.7 nM.

Q: For CNc1ccc(/C=C/C(=O)c2ccc(OCCF)cc2)cc1, which Ki [1] is on record?
A: The Ki was 197 nM.

Q: For CNc1ccc(/C=C/c2ccc(OCCOCCOCC[18F])cc2)cc1 [FLORBETABEN F18], which Ki [16] is on record?
A: The Ki was 6.7 nM.

Q: Which Ki [1] does the source give for CN(C)c1ccc(/C=C/C(=O)c2ccc(OCCOCCF)cc2)cc1 here?
A: The Ki was 20 nM.

Q: Which Ki [1] does the source give for CNc1ccc(/C=C/C(=O)c2ccc(F)cc2)cc1 here?
A: Its Ki is 234 nM.

Q: Which Drug uptake (Blood [4]) does the source give for CN([11CH3])c1ccc(/C=C/C(=O)c2ccc(F)cc2)cc1 here?
A: The Drug uptake was 2.61 % ID/g.

Q: What about the Drug uptake (Blood [5]) of the same compound?
A: The Drug uptake was 1.4 % ID/g.

Q: What about the Drug uptake (Blood [6]) of the same compound?
A: Its Drug uptake is 0.39 % ID/g.

Q: And the Drug uptake (Brain [7])?
A: Its Drug uptake is 1.04 % ID/g.

Q: What about the Drug uptake (Blood [8]) of the same compound?
A: The Drug uptake was 1.6 % ID/g.

Q: And the Drug uptake (Brain [9])?
A: Its Drug uptake is 1.53 % ID/g.

Q: What about the Drug uptake (Brain [10]) of the same compound?
A: Its Drug uptake is 3.68 % ID/g.

Q: And the Drug uptake (Brain [11])?
A: The Drug uptake was 1.04 % ID/g.
